The results in this text go back to ChEMBL document CHEMBL4425129, “Exploring Basic Tail Modifications of Coumarin-Based Dual Acetylcholinesterase-Monoamine Oxidase B Inhibitors: Identification of Water-Soluble, Brain-Permeant Neuroprotective Multitarget Agents” (J Med Chem, 2016).

Activity calls are given as the source filed them. The calls are words filed in the database; no cut-off is given here.

Series [1] deals with T1, Acetylcholinesterase (Electrophorus electricus, UniProt O42275). Description: Inhibition of electric eel AChE using acetylthiocholine iodide as substrate preincubated for 20 mins followed by substrate addition measured for 5 mins by spectrophotometric Ellman's method. Background: Ellman's reagent forms a yellow product with free thiols.
T1 sequence (O42275 whole entry): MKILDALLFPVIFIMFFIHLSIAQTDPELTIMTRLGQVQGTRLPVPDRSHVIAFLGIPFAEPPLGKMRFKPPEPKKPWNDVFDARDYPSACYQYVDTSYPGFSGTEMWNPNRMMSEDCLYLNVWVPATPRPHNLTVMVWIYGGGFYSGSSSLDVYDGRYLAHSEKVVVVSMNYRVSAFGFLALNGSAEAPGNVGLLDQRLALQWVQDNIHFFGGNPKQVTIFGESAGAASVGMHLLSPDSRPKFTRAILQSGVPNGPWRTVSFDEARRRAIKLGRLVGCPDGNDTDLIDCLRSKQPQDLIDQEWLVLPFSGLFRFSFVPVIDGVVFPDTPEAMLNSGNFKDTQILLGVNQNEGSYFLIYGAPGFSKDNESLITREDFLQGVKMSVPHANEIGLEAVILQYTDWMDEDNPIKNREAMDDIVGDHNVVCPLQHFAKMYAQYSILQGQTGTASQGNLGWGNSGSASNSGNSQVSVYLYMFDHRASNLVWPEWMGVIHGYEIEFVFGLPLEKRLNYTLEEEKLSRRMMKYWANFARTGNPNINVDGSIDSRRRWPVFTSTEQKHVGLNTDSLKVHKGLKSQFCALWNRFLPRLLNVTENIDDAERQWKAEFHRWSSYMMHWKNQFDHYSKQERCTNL
In series [2] the test system is SH-SY5Y. Description: Neuroprotective activity against oligomycin-A-induced oxidative injury in human SH-SY5Y cells assessed as increase in cell viability at 10 uM after 24 hrs by MTT assay. The series is classed as functional, cell-based. In outline:
(§1)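 SH-SY5Y cells incubated 24 h with compound at 1 or 10 µM together with H2O2 300 µM, oligomycin-A 10 µM or rotenone 20 µM. Viability by MTT, as % of cells given neither insult nor compound. Triplicates, three repeats; mean ± SD; two-way ANOVA with Bonferroni post hoc test.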
(In general: Tetrazolium assays rely on reduction of a dye to a coloured formazan, in cell work by metabolically active cells.)

A short description of series [3]: Lipophilicity index, Log K of the compound at 1 mM by RP-HPLC method. The series is classed as physicochemical. Particulars: 1000 µM.
Series [4] in a line: Kinetic aqueous solubility of the compound in Tris-HCl buffer at pH 7.4 by turbidimetric method. The class given is physicochemical. Particulars: for log(Kinetic_solubility): buffer. In outline:
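DMSO stocks added in portions to 50 mM Tris-HCl pH 7.4 at room temperature. Light scattering read as UV absorbance increase at 580–780 nm; solubility from a bilinear fit of absorbance versus µL DMSO. Reported as logS (mol/L), mean ± SEM of three independent assays.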

Series [5] deals with T2, Amine oxidase [flavin-containing] B (Homo sapiens, UniProt P27338).
T2 sequence (P27338 whole entry): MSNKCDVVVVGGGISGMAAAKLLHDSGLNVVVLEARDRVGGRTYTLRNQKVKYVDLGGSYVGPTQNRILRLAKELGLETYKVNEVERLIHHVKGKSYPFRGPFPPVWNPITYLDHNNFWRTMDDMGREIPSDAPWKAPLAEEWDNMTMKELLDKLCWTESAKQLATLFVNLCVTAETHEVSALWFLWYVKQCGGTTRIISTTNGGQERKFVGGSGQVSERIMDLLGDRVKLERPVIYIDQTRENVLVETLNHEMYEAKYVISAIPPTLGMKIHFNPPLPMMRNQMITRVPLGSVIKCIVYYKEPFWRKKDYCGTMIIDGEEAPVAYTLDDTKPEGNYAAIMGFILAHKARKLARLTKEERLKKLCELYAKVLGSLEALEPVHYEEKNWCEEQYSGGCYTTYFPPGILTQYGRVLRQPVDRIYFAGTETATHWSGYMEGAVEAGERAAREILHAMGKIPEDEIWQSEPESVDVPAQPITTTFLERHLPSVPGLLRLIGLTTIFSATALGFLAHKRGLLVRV
The series is described as follows: Inhibition of human recombinant MAOB expressed in microsomes of baculovirus-infected insect cell using kynuramine as substrate preincubated for 20 mins followed by protein addition measured after 30 mins by fluorescence assay.

Another series concerns the target Cholinesterase (Equus caballus, UniProt P81908). Description: Inhibition of equine serum BChE using butyrylthiocholine iodide as substrate preincubated for 20 mins followed by substrate addition measured for 5 mins by spectrophotometric Ellman's method. In outline: (§2)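 BChE from equine serum (13 U/mg), Ellman spectrophotometric method run in 96-well format. Seven inhibitor concentrations, 10^-4 to 10^-10 M, each in triplicate. IC50 from non-linear regression of response against log(concentration). […] Mean of three independent experiments.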

The target of series [6] is T3, Amine oxidase [flavin-containing] A (Homo sapiens, UniProt P21397).
T3 sequence (P21397 whole entry): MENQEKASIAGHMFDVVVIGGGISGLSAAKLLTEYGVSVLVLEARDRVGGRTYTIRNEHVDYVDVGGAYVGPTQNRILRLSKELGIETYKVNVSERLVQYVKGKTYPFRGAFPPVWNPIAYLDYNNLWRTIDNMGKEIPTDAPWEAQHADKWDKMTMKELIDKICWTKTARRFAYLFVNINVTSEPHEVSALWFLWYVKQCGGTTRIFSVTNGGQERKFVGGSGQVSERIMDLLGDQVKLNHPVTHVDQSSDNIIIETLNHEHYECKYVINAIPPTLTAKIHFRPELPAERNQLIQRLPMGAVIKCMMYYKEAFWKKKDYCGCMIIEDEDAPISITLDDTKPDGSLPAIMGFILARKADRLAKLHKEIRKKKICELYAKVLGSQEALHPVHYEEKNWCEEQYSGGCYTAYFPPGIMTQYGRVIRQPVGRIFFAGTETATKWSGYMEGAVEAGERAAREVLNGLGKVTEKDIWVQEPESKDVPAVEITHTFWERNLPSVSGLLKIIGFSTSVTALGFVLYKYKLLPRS
Description: Inhibition of human recombinant MAOA expressed in microsomes of baculovirus-infected insect cell using kynuramine as substrate preincubated for 20 mins followed by protein addition measured after 30 mins by fluorescence assay. In outline:
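Recombinant human MAO A (baculovirus-infected insect cell microsomes) with kynuramine substrate; inhibitor preincubated 20 min at 37 °C, enzyme then added and incubated 30 min more. Fluorescence at ex/em 320/400 nm. Triplicates, three independent experiments.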

For series [7], the system named is SH-SY5Y. The series is described as follows: Neuroprotective activity against oligomycin-A-induced oxidative injury in human SH-SY5Y cells assessed as increase in cell viability at 1 uM after 24 hrs by MTT assay. The series is classed as functional, cell-based. In a few lines:
as §1

Series [8] deals with SH-SY5Y. Description: Neuroprotective activity against rotenone-induced oxidative injury in human SH-SY5Y cells assessed as increase in cell viability at 10 uM after 24 hrs by MTT assay. The class given is functional, cell-based. In a few lines:
as §1

In series [9] the test system is SH-SY5Y. Description: Neuroprotective activity against rotenone-induced oxidative injury in human SH-SY5Y cells assessed as increase in cell viability at 1 uM after 24 hrs by MTT assay. The class given is functional, cell-based. In a few lines: as §1
Series [10] has as its system SH-SY5Y. The series is described as follows: Neuroprotective activity against H2O2-induced oxidative injury in human SH-SY5Y cells assessed as increase in cell viability at 1 to 10 uM after 24 hrs by MTT assay. The class given is functional, cell-based. In outline:
as §1

The target of series [11] is T1, Acetylcholinesterase. The series is described as follows: Mixed-type inhibition of electric eel AChE using S-acetylthiocholine as substrate preincubated for 20 mins followed by substrate addition measured for 5 mins by Lineweaver-Burk plot method.
Series [12] is described as follows: Apparent permeability across basolateral to apical side in MDCK2-MDR1 cells at 5 to 75 uM by UV-visible spectroscopic method. The note with it: dog, MDCK-MDR1. The class given is ADME, cell-based, Canis lupus familiaris. In a few lines:
(§3)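 Acceptor concentrations measured by UV–visible spectroscopy against PBS calibration curves linear over 5–75 µM. Papp (cm/sec) = (VA/(area × time)) × ([drug]acceptor/[drug]initial). Triplicates, three experiments.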

Series [13] is described as follows: Apparent permeability across apical to basolateral side in MDCK2-MDR1 cells at 5 to 75 uM by UV-visible spectroscopic method. The class given is ADME, cell-based, Canis lupus familiaris. The note with it: dog, MDCK-MDR1. In outline: as §3
Series [14] can be described thus: Efflux ratio of apparent permeability across basolateral to apical side over apical to basolateral side in MDCK2-MDR1 cells at 5 to 75 uM by UV-visible spectroscopic method. The series is classed as ADME, cell-based, Canis lupus familiaris. The note with it: dog, MDCK-MDR1. In outline:
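Canine kidney MDCKII-MDR1 cells (retrovirally transfected with human MDR1 cDNA), cultured in DMEM and seeded at 100000 cells/cm2 on 0.4 µm-pore Transwell inserts. […] Apical-to-basolateral and basolateral-to-apical transport were measured, with compound quantified by UV-vis absorbance against PBS calibration curves (5–75 µM). ER = Papp BL-AP / Papp AP-BL. Triplicates, three experiments.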

Series [15] has as its system SH-SY5Y. Description: Cytotoxicity against human SH-SY5Y cells assessed as inhibition of cell growth after 24 hrs by MTT assay. The class given is cell-based. In a few lines:
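SH-SY5Y cells exposed 24 h at 37 °C to 0.1, 1, 5, 10 and 50 µM; viability read by MTT at 570 nm versus untreated cells. […] Means ± SD, n = 3.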

In series [16] the target is Cholinesterase (Equus caballus) (UniProt P81908). Description: Inhibition of equine serum BChE at 10 uM using butyrylthiocholine iodide as substrate preincubated for 20 mins followed by substrate addition measured for 5 mins by spectrophotometric Ellman's method relative to control. In a few lines:
as §2

Series [17] deals with T3, Amine oxidase [flavin-containing] A. The series is described as follows: Inhibition of human recombinant MAOA expressed in microsomes of baculovirus-infected insect cell at 10 uM using kynuramine as substrate preincubated for 20 mins followed by protein addition measured after 30 mins by fluorescence assay relative to control. The note with it: 0.5 h. In a few lines:
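Recombinant human MAO A (baculovirus-infected insect cell microsomes) with kynuramine substrate; inhibitor preincubated 20 min at 37 °C, enzyme then added and incubated 30 min more. Fluorescence at ex/em 320/400 nm. […] Triplicates, three independent experiments.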

Sequence of Cholinesterase (Equus caballus) (P81908 whole entry): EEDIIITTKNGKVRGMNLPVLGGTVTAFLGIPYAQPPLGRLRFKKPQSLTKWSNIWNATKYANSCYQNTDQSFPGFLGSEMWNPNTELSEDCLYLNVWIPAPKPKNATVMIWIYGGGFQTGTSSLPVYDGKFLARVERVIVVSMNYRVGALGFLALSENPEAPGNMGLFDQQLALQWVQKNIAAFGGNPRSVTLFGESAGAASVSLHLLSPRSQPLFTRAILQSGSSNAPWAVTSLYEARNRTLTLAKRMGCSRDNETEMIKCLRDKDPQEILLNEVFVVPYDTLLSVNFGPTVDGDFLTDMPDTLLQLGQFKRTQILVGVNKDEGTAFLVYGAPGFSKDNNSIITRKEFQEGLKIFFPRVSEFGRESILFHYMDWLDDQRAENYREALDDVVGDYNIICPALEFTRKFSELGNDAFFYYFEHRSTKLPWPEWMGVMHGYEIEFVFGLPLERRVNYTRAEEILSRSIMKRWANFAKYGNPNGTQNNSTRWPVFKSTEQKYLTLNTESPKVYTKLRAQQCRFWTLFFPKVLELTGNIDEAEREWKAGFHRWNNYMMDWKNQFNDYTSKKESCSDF
Sequence of Cholinesterase (P81908 whole entry): as above

Broadly, the IC50 is the concentration at which inhibition is half-maximal. Regarding `Cc1c(C)c2ccc(OCC3CCN(Cc4ccccc4)CC3)cc2oc1=O.Cl`, the half-maximal inhibitory concentration (IC50) was 1660 nM on Acetylcholinesterase [1], 105 nM in series [5], 4720 nM against Cholinesterase and 2410 nM in [6]. The result in the series with SH-SY5Y [2] and in the series on SH-SY5Y [7] was inactive. For the same compound, the “log K” value in series [3] stood at 1.98. Also, in series [4], the “log(Kinetic_solubility)” value was -4.25.
Consider `Cc1c(C)c2ccc(OCC3CCCN(Cc4ccccc4)C3)cc2oc1=O` (racemic), for which the outcome in the series with SH-SY5Y [2], in the series with SH-SY5Y [8], in the series with SH-SY5Y [9], in the series on SH-SY5Y [7] and in the series on SH-SY5Y [10] was Active.
Usually Ki stands for a dissociation constant, usually derived from enzyme kinetics or from competition with a known ligand. Usually Papp B→A stands for the apparent permeability from the basolateral to the apical side of a cell layer. One may read the Papp A→B as the apparent permeability from the apical to the basolateral side of a cell layer. The term efflux ratio denotes a quotient of directional permeabilities that is used to spot active efflux. As for `Cc1c(C)c2ccc(OCC3CCCN(Cc4ccccc4)C3)cc2oc1=O.Cl` (racemic), the IC50 against Acetylcholinesterase [1] was found to be 1030 nM; at Cholinesterase, 3410 nM; in series [6], 2810 nM; with SH-SY5Y [15], 44000 nM. This compound yielded an inhibition constant Ki on Acetylcholinesterase [11] of 1370 nM. In addition, the Papp B→A at up to 75 µM in [12] turned out to be 14.8 ×10⁻⁶ cm/s. Also, the “log K” value in [3] came out at 2.01. Also, the apparent permeability from apical to basolateral (Papp A→B) at up to 75 µM in series [13] stood at 24.3 ×10⁻⁶ cm/s. Besides, the solubility kinetic in [4] (Tris-HCl buffer, read-out: Kinetic_solubility) was found to be 119 µM. Besides, in series [4], the “log(Kinetic_solubility)” value is recorded as -3.92. Further, the efflux ratio at up to 75 µM in series [14] came out at 0.61.
By inhibition is commonly meant the change of the read-out against control, counted positive when it falls. Turning to `Cc1c(C)c2ccc(OCC3CCCN(Cc4cccc(Br)c4)C3)cc2oc1=O` (racemic), the outcome with SH-SY5Y [2], in the series on SH-SY5Y [8], in the series on SH-SY5Y [9], in the series with SH-SY5Y [7] and with SH-SY5Y [10] was Active. Also, in series [16], the inhibition was 30%.
Turning to `Cc1c(C)c2ccc(OCC3CCCN(Cc4cccc(Br)c4)C3)cc2oc1=O.Cl` (racemic), the figures for the concentration for half-maximal inhibition (IC50) (against Acetylcholinesterase [1]; in series [5]; in [6]) were 1910 nM, 110 nM and 810 nM, respectively. Besides, the Papp B→A at up to 75 µM in series [12] was 2.16 ×10⁻⁶ cm/s. In addition, the Papp A→B at up to 75 µM in series [13] stood at 0.84 ×10⁻⁶ cm/s. Further, the efflux ratio at up to 75 µM in [14] came out at 2.56.
Regarding `Cc1c(C)c2ccc(OCC3CCCN(C)C3)cc2oc1=O.Cl` (racemic), the 50% inhibitory concentration (IC50) at Acetylcholinesterase [1] was found to be 800 nM; in series [5] it was 137 nM; in [6], 9330 nM; in the series on SH-SY5Y [15], 30000 nM. Further, the result in the series on SH-SY5Y [2] and in the series with SH-SY5Y [7] was inactive. In series [12], the basolateral-to-apical permeability (Papp B→A) at up to 75 µM was 20.2 ×10⁻⁶ cm/s. In addition, the “log K” value in [3] was 1.14. The Papp A→B at up to 75 µM in series [13] was determined as 22.3 ×10⁻⁶ cm/s. In addition, the “log(Kinetic_solubility)” value in series [4] is listed as -3.67. Moreover, the result in the series on SH-SY5Y [8], in the series with SH-SY5Y [9] and in the series on SH-SY5Y [10] was Active. Further, the inhibition in series [16] stood at 19%. For the same compound, the efflux ratio at up to 75 µM in series [14] is 0.9.
Consider `Cc1c(C)c2ccc(OCC3CCN(Cc4ccc(Cl)cc4)CC3)cc2oc1=O`, for which the IC50 at Acetylcholinesterase [1] was 9570 nM; in [5], 614 nM. The inhibition at 10 µM in series [17] is 37%. This compound came in with an inhibition in series [16] of 19%.
